High-throughput results (PubChem)
Most compounds without a hit are left out; they make up all but 2.8% or so of the library.
T cruzi repl: inhibitors of intracellular T. cruzi growth, primary screen, luminescence, NIH3T3 host cells. T. cruzi beta-gal in NIH3T3, 90 h. inhibition, % (test concentration not listed). hit rate 1.4% among 300,000;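 active means mean inhibition across valid replicates above about 55%, limit read from the data; inconclusive means mean below that limit but half or more replicates reach it; inactive means mean below it, under half of replicates reach it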;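 further: signal also drops with host cell toxicity which is not excluded here; 0% = plate median of DMSO wells and 100% = zero luminescence signal; higher percent means less beta-gal luminescence so fewer parasites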
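Test system: β-gal T. cruzi (Tulahuen C4) inside NIH/3T3 cells / Quantity: 5,000 cells/well / Measured by: luminescence from GalScreen with 0.05% NP40, read after 60 min / Medium: DMEM plus 2% FBS / Measure: parasite load inhibition, % / Reagent: Tulahuen C4 trypomastigotes, 5000/well / Schedule: co-culture of at least 90 h after 3 h attachment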
UBC13 inh: UBC13 polyubiquitin chain formation inhibitors, primary screen, biochemical, TR-FRET, uHTS. inhibition, % at 20 µM. Ubiquitin-conjugating enzyme E2 N (Homo sapiens), P61088. hit rate 0.47% among 330,000; in the data active means inhibition above about 45%, passing the limit was not always enough; inconclusive means no clear call, values can overlap the other calls
PP1 inh: PP1-alpha phosphatase inhibitors, primary screen, counter-screen for PP5 inhibitor project, biochemical, fluorescence, OMFP substrate, single point | Serine/threonine-protein phosphatase PP1-alpha catalytic subunit (Homo sapiens), P62136 | hit rate 0.9% among 320,000 | inhibition, % at 6.7 µM | purified PP1alpha;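 active means inhibition above the mean inhibition of all tested compounds plus 3 SD, computed separately for each screening campaign, cut at about 15% in these data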
Target sequence (P62136 whole entry, looked up): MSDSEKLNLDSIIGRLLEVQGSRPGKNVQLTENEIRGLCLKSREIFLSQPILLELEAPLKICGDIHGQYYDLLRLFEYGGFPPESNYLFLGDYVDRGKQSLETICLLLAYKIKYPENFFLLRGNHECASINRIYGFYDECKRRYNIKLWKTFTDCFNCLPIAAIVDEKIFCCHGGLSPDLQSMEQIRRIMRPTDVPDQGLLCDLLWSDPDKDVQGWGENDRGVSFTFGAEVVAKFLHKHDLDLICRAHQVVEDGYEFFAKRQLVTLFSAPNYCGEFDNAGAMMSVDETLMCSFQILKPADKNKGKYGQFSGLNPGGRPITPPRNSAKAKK
AI-2 QS modul: Vibrio harveyi AI-2 quorum sensing modulators, primary screen, JMH597 strain, luminescence/OD600 ratio; Vibrio harveyi JMH597 AI-2 luminescence/OD600 ratio, 9 h; stronger effect = lower value; strain lacks LuxN and CqsS sensors; 0 = neutral-control median; activity change, % at 7.5 µM; hit rate 0.4% among 300,000; in the data active means activity change below about -75%, passing the limit was not always enough; inconclusive means no clear call, values can overlap the other calls;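 further: luminescence divided by OD600 gain over 9 h not by final OD600 alone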
p-CIP stab down: p/CIP-EGFP fusion destabilizers, primary screen, fluorescence, F442A cells | Q05BA5 | 16 h | decrease of EGFP signal, % at 10 µM | hit rate 0.01% among 290,000 | AID 1984, 2009;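 active means EGFP signal decrease of at least 30% at 10 µM or well 3 SD below plate mean, unless failing retest; inactive means the rest, including hits failing retest or dose response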
Casp3 UBC13 ctr: CASP3 inhibitor validation, counterassay for project on UBE2N polyubiquitination blockers, biochemical, one dose. shares compounds with UBC13 inh. Recombinant caspase-3, Caspase-Glo 3/7 luminescence, 60 min. inhibition, % at 20 µM. hit rate 4% among 1,400. AID 488856, 2010;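 active means mean inhibition across replicates above about 26%, limit read from the data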;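 further: plate controls were DMSO with caspase-3 for no effect and DMSO wells lacking enzyme for full effect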
Target sequence (P42574 whole entry, looked up): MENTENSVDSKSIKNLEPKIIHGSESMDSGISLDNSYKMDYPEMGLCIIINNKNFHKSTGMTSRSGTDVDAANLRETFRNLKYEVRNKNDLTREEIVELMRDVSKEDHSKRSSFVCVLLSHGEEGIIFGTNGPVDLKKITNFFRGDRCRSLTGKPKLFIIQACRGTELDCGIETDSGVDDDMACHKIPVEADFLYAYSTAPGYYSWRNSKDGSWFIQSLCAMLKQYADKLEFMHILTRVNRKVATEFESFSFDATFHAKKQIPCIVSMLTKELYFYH
UBC13 conf: UBC13 polyubiquitination inhibitors, single-point retest, confirmation, biochemical, TR-FRET, single concentration | inhibition, % at 10 µM | shares compounds with UBC13 inh | hit rate 68% among 1,400 | AID 488859, 2010; in the data active means inhibition above about 45%; inconclusive means no clear call, values can overlap the other calls
Active calls of the source: *; u = inconclusive; x = no result shown; ! = a repeat was not active.

SMILES	T cruzi repl	UBC13 inh	PP1 inh	AI-2 QS modul	p-CIP stab down	Casp3 UBC13 ctr	UBC13 conf
CN(c1ccccc1)c1nc(-n2ccnc2)nc(-n2ccnc2)n1	26	-3	2	40	7	x	x
O=C(/C=C/c1ccccc1[N+](=O)[O-])OCC(=O)c1ccccc1	-13	5	2	-32	3	x	x
CCC1(c2ccccc2)NC(=O)N(CC(=O)NC2CCCCCC2)C1=O (stereo unspecified)	x	8	x	x	x	x	x
Nc1ccc(Sc2cc(Cl)nc(N)n2)cc1	-1	-3	0	25	3	x	x
CCOc1ccc(C(CC(=O)O)NC(=O)C(Sc2ccccc2)c2ccccc2)cc1 (stereo unspecified)	-24	0	1	74	-6	x	x
CCOC(=O)c1c(NC(=O)COc2ccccc2C#N)sc2c1CC(C)(C)NC2(C)C	39	76*	3	23	8	-3	105*
O=C(O)CC(Cc1ccccc1)c1ccc2c(c1)OCO2 (stereo unspecified)	-6	1	-3	32	-11	x	x
COc1cc(OC)c(C(=O)OCC(=O)Nc2ccc(N3CCOCC3)cc2)cc1OC	x	-16	x	x	x	x	x
Cn1cc(CN2CCC(Oc3ccc(C(=O)N4CCCC4)cc3)CC2)cn1	10	5	-5	-7	-5	x	x
C#CCOCCOCCOCCNc1nc(N2CCN(C(=O)CCCCCCCCCCNC(=O)[C@@H](CCC(=O)O)n3cc(CCCCCN)nn3)CC2)nc(N2CCN(C(=O)CCCCCCCCCCNC(=O)[C@H](CO)n3cc(CCCSC)nn3)CC2)n1	x	84*	3	x	x	-2	40
CCCCn1c(-c2ccc(C(C)(C)C)cc2)nc2cc3[nH]c(=O)c(C(C)C)nc3cc21	14	-7	7	9	-8	x	x
COc1ccc(-c2cc(C3CCN(c4cc(Cl)nc(N)n4)CC3)[nH]n2)cc1	23	46*	1	25	-9	0	46*
Cc1cc(N2CCN(C)CC2)nc2ccc(NC(=S)N3CCN(c4ccc(F)cc4)CC3)cc12	49	47*	-3	41	2	-3	38
NC(=O)c1nsc(C(=O)N(c2cccc(F)c2)C(C(=O)NCC2CCCO2)c2c[nH]c3ccccc23)c1N (stereo unspecified)	23	79*	1	23	1	0	87*
COc1cccc(-c2sc3ccccc3c2-c2ccc(OCCN3CCCC3)cc2)c1	x	84*	x	x	x	-4	68*
Oc1cccc(NC(=S)N=Nc2c(O)[nH]c3ccc(Br)cc23)c1	17	86*	3	39	15	3	u
O=C(CCO)c1ccc(O)cc1	-31	4	-4	35	3	x	x
N#CCC(=O)N/N=C/c1c2ccccc2cc2ccccc12	14	-4	x	14	-5	x	x
COc1ccc2cc1Oc1ccc(cc1)C[C@H]1c3c(cc(OC)c4c3Oc3c(ccc5c3[C@H](C2)N(C)CC5)O4)CCN1C	x	80*	x	x	x	0	78*
CCCCCCCCCCCCN1[C@@H](CC(=O)OC)c2cc(C(F)(F)F)ccc2S1(=O)=O	-3	-12	-1	16	x	x	x
Cc1[nH]c(=S)c(C#N)c(-c2ccccc2)c1C(=O)Nc1ccccc1	5	51*	-3	16	-22	3	u
COC(=O)c1c(NC(=O)c2ccc(OC(C)C)cc2)sc2c1CC(C)(C)NC2(C)C	u	84*	1	3	-1	-2	60*
COC(=O)c1ccc(Cn2c(O)c(N=NC(N)=S)c3ccccc32)o1	14	69*	-1	6	-8	2	81*
COc1cccc(OCC(O)CN2CCN(CCN3C(=O)c4cccc5cccc(c45)C3=O)CC2)c1 (stereo unspecified)	70*	61*	4	12	1	-2	63*
Nc1c(C(=O)Nc2ccccc2)sc2nc3c(c(-c4ccco4)c12)CCC3	23	-29	3	19	-23	x	x
SMILES	T cruzi repl	UBC13 inh	PP1 inh	AI-2 QS modul	p-CIP stab down	Casp3 UBC13 ctr	UBC13 conf
Cn1cc(CN2CCCC(CNS(=O)(=O)c3cccc4cccnc34)C2)cn1 (stereo unspecified)	-8	-10	-1	17	-11	x	x
Cc1cc(NCCCn2ccnc2)n2nc(-c3ccc(Cl)cc3)cc2n1	25	3	6	1	2	x	x
O=C1CCN(Cc2cccnc2)CCN1[C@H](CO)Cc1ccccc1	-7	4	-8	8	-10	x	x
CC(C)c1ccc(C2(C)NC(=O)N(C(C)C(=O)Nc3ccc(N4CCOCC4)cc3)C2=O)cc1 (stereo unspecified)	x	4	x	x	x	x	x
CCCCCCCNC(=O)C1(CC2CC(c3cccc(Br)c3)=NO2)CCNCC1 (stereo unspecified)	12	96*	14	-8	-2	4	99*
Cc1ccccc1C(=O)NCC(=O)NNC(=S)NC(=O)c1ccccc1	2	80*	-3	36	5	1	82*
COc1ccc(-c2sc3ccccc3c2-c2ccc(OCCN3CCCCC3)cc2)cc1	x	72*	x	x	x	-3	u
COc1ccc(CN(C)C(=O)Cc2ccc(OC)c(S(=O)(=O)N3CCOCC3)c2)cc1OC	x	101*	-2	x	x	-3	109*
CCc1ccccc1OCC(=O)OCC(=O)Nc1cc(C)on1	x	48*	17*	x	x	6	16
COc1cc(C(CCN2CCCCC2)c2c(OC)cc(OC)c3c(-c4ccccc4)cc(=O)oc23)cc(OC)c1OC (stereo unspecified)	42	48*	5	-1	-11	-2	29
CC1=CC(C)(C)n2c(O)c(N=NC(N)=S)c3cccc1c32	35	76*	4	8	-6	-1	94*
COC(=O)c1cc(S(=O)(=O)N2CCN(c3cccc(OC)c3)CC2)cn1C	4	0	-5	18	10	x	x
CCCC(C(=O)NC(C)(C)C)N(CC1CCCO1)C(=O)c1snc(C(N)=O)c1N (stereo unspecified)	-23	51*	2	18	-20	1	52*
O=C1COc2ccc(C(=O)C[n+]3cccc(O)c3)cc2N1	-17	-6	-4	8	8	x	x
Cc1ccc(-c2c(C(=O)Nc3ccccc3C)c(C)[nH]c(=S)c2C#N)o1	-4	18	4	8	-21	x	x
O=C(Cn1nc(-c2ccccc2)ccc1=O)Nc1ccc(NC(=O)c2ccccn2)cc1	2	-11	-2	11	0	x	x
COc1ccc(CCNC(=O)CSc2nnc(-c3ccc(F)cc3)o2)cc1OC	-5	2	-2	23	-10	x	x
O=C(c1ccc(S(=O)(=O)NCc2ccco2)cc1)N1CCN(Cc2ccccc2F)CC1	x	-3	x	x	x	x	x
Cc1c(Br)c([N+](=O)[O-])nn1CCCC(=O)Nc1c(C)n(C)n(-c2ccccc2)c1=O	27	49*	-6	16	-2	3	42
